Data set [1] has as its system scopolamine-induced deficits in contextual fear conditioning. The data set is described as follows: Contextual fear conditioning, scopolamine-induced deficit. It is filed as in vivo. As to conditions: rat; for effect on acquisition of contextual fear conditioning response: 0.2 mg/kg s.c., 15 minutes prior to training, 0.2 mg/kg. The essentials: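 Male Sprague–Dawley rats (380–420 g) were habituated to vehicle injections for 2 days. Test compound (1–10 mg/kg ip) was given 30 min before training, and scopolamine (0.2 mg/kg sc) or vehicle 15 min before. Training used two 1 s, 0.5 mA footshocks 2.5 min apart, with a vanilla odour cue. At 24 h, video-scored freezing over 7 min was expressed as percent. Groups had 3–4 rats; one-way ANOVA with Dunnett's test against vehicle/scopolamine.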

A further data set has as its target T1, hM5 (Homo sapiens, UniProt P08912).
T1 sequence (P08912 1-532): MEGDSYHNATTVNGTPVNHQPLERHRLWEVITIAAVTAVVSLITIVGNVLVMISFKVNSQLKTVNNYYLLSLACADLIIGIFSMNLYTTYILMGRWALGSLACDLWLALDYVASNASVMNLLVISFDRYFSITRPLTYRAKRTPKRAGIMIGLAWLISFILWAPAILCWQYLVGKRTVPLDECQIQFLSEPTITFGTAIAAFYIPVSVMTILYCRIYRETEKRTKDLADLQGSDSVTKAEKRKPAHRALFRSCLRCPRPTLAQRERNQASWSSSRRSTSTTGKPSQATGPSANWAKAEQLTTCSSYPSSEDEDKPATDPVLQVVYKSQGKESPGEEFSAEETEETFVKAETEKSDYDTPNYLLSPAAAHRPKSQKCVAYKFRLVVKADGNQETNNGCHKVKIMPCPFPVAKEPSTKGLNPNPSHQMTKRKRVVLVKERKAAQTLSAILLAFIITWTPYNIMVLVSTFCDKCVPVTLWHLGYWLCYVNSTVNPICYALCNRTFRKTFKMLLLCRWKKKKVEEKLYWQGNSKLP
The data set is described as follows: Calcium mobilization assay, agonist mode, M5. To be noted: up to 30 μM. It is filed as cell-based. In short, it runs like this:
(§1)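 CHO-K1 cells stably expressing hM2/Gqi5 or rM4/Gqi5 (6 × 10^4 cells/well), or hM3 or hM5 (5 × 10^4 cells/well), were cultured overnight at 37 °C in 5% CO2. Cells were loaded with 2 μM Fluo-4 AM for 1 h at 37 °C in HBSS with 20 mM HEPES and 2.5 mM probenecid, pH 7.4. Eight-point test compound concentration series were added at 19 s of a 130 s read. Calcium flux was read as fluorescence fold over basal.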

A further data set concerns the target T2, rM1 Y381A (Rattus norvegicus, UniProt P08482, Y381A).
T2 sequence (P08482 1-460 Y381A): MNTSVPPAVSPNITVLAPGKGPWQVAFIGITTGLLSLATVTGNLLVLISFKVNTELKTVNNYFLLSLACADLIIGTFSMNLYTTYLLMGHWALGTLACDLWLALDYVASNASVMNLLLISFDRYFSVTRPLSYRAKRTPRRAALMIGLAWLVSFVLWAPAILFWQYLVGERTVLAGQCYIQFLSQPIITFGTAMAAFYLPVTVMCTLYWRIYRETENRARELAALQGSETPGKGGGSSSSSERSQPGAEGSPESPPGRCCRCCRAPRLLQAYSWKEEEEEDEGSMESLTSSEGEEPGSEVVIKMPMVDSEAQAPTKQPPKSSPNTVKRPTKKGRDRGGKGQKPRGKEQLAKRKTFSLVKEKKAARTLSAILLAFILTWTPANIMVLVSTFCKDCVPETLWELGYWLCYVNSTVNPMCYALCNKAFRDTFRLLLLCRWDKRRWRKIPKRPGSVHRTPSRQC
Put plainly: Calcium mobilization in rM1 Y381A. To be noted: for potency at M1 Y381A compared with WT M1: M1Y381A CHO cells vs WT M1 CHO cells. It is filed as cell-based. In general terms: A change in cytosolic calcium serves as a functional read-out for many receptors and channels.

Another data set deals with T3, hM2 (Homo sapiens, UniProt P08172).
T3 sequence (P08172 1-466): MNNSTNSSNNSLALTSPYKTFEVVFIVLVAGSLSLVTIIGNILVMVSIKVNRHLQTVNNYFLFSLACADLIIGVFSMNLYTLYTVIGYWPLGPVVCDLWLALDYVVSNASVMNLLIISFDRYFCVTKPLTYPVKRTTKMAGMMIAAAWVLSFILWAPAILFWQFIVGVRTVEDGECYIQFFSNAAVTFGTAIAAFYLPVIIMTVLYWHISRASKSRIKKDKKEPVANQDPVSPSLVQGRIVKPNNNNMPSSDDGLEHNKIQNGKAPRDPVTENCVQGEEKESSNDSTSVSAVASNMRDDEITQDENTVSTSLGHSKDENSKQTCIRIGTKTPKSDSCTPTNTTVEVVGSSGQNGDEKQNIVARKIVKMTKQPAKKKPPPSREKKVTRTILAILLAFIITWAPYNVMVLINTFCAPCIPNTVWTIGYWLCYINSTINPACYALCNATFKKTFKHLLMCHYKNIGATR
Put plainly: Calcium mobilization assay, agonist mode, M2. To be noted: up to 30 μM. The class given is cell-based. In short, it runs like this:
as §1

Another data set deals with hM3 (Homo sapiens, UniProt P20309). Put plainly: Calcium mobilization assay, agonist mode, M3. It is filed as cell-based. To be noted: up to 30 μM. The essentials:
as §1

Data set [2] is described as follows: Plasma-brain exposure profile PK study. The class given is in vivo. As to conditions: rat. The essentials: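 Test compound was dissolved in sterile water at 5 mg/mL and dosed at 10 mg/kg ip in male Sprague–Dawley rats (225–250 g). Plasma and brain were collected at 0.5, 1, 2, 4 and 8 h, with three rats per time point. Brains were homogenized 1:3 in PBS, and samples were extracted by acetonitrile/0.1% formic acid precipitation with internal standard. Quantification was by LC-MS/MS SRM (10–2000 ng/mL calibration), with noncompartmental analysis.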

The next data set has as its target T4, rM4 (Rattus norvegicus, UniProt P08485).
T4 sequence (P08485 1-478): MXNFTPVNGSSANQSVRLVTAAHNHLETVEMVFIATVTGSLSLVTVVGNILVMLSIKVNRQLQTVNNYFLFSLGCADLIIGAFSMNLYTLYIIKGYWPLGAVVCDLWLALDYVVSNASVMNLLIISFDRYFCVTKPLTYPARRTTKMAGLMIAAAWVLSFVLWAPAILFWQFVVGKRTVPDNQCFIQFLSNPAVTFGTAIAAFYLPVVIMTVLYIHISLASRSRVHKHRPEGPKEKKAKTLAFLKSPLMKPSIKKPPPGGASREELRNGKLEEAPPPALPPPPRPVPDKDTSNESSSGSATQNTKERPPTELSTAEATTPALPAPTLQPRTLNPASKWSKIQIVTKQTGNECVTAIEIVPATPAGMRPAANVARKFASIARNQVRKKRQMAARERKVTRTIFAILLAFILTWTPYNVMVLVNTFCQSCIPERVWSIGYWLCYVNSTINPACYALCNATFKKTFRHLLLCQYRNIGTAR
The data set is described as follows: Calcium mobilization assay, agonist mode, M4. It is filed as cell-based. As to conditions: up to 30 μM. In short, it runs like this:
as §1

The next data set in a line: Aqueous solubility. The class given is physicochemical. To be noted: water.
The target of the next data set is T5, rM1 receptor (Rattus norvegicus, UniProt P08482).
T5 sequence (P08482 1-460): T2 sequence (P08482 1-460 Y381A) with A381Y
The data set is described as follows: Calcium mobilization assay, CHO-K1 cells stably expressing rM1. It is filed as cell-based. As to conditions: for EC50: read-out: M1 EC50; for M1 potency and efficacy (SAR statement): substitution around the benzyl ring.

Another data set addresses T6, M1 (Rattus norvegicus, UniProt P08482).
T6 sequence (P08482 1-460): T2 sequence (P08482 1-460 Y381A) with A381Y
Put plainly: HTS confirmation concentration-response in M1-CHO cells. The class given is cell-based. As to conditions: for sensitivity to block by atropine: concentration series in the presence of atropine; for EC50: read-out: M1 EC50, from the DPI DMSO stock.

In the next data set the target is T7, M5 (Homo sapiens, UniProt P08912).
T7 sequence (P08912 1-532): T1 sequence (P08912 1-532)
The data set is described as follows: Antagonism of EC80 ACh response, calcium mobilization, M5. To be noted: read-out: M5 antagonism IC50; attenuation of EC80 ACh response. It is filed as cell-based.

A further data set deals with T8, M2 (Homo sapiens, UniProt P08172).
T8 sequence (P08172 1-466): T3 sequence (P08172 1-466)
The data set is described as follows: Antagonism of EC80 ACh response, calcium mobilization, M2. To be noted: read-out: M2 antagonism IC50; attenuation of EC80 ACh response. The class given is cell-based.

Where [3] appears, read: rM1 CHO-K1, calcium mobilization.

Structures are written as SMILES. Positions count from the first letter of the chain named.

The term Kp denotes tissue or fluid exposure divided by exposure in the circulation. A word on the solubility: it is how much of the substance goes into solution per volume. Higher therefore signals a readily soluble substance. What is called EC50 is the concentration that produces a half-maximal response. As usually defined, the IC50 is the point on the concentration scale where inhibition reaches its midpoint.

Sequence of hM3 (P20309 whole entry): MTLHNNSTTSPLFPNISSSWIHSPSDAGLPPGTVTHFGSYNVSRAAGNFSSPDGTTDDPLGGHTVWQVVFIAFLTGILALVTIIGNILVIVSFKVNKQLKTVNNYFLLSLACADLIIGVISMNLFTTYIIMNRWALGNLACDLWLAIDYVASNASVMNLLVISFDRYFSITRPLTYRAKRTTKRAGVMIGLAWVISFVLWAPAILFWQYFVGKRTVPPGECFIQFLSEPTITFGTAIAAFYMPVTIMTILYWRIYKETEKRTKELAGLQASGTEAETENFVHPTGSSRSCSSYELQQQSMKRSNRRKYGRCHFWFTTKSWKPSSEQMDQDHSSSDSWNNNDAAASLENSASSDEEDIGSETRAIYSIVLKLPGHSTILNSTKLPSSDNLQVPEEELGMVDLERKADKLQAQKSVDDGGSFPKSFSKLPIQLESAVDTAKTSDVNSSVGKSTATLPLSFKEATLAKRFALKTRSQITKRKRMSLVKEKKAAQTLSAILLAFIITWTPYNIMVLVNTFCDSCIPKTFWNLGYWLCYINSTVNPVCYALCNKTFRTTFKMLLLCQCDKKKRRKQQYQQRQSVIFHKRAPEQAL

`CN1[C@@H]2C[C@@H](OC(=O)[C@H](CO)c3ccccc3)C[C@H]1[C@@H]1O[C@@H]12` [scopolamine]: the “effect on acquisition of contextual fear conditioning response” value is listed as “significant disruption” in [1] and “robust disruption” in data set [1] (listed as Scopolamine).
With `CCOC(=O)N1CCC(NCCNC(=O)c2ccccc2C)CC1` [VU0357017, ethyl 4-(2-(2-methylbenzamido)ethylamino)piperidine-1-carboxylate], the “agonist activity at M5” value at hM5 is “no activity”. Further, at rM1 Y381A, the “potency at M1 Y381A compared with WT M1” value is “potencies similar to those observed in WT M1 CHO cells”. In addition, the “agonist activity at M2” value at hM2 is given as “no activity”. In addition, at hM3, the “agonist activity at M3” value is recorded as “no activity”. In data set [2] (male, Sprague-Dawley, brain and plasma, ip, 10 mg/kg), this compound yielded a Kp of 1.46. Further, the brain level in data set [2] (10 mg/kg i.p., brain) was determined as 4338.90 ± 1071.20 ng/mL. The compound further showed a plasma level in data set [2] (10 mg/kg i.p., plasma) of 1053.49 ± 276.03 ng/mL. In addition, the central penetrance entry in data set [2] (i.p. administration) is “centrally-penetrant”. Besides, the “agonist activity at M4” value at rM4 is given as “no activity”. Besides, in the data set “Aqueous solubility”, the solubility was over 25 mg/mL. Also, the “ACh Max efficacy” value at rM1 receptor (setting [3]) amounted to 80.52 % ACh Max. Besides, the “reversal of scopolamine-induced deficits in contextual fear conditioning” value in data set [1] (10 mg/kg i.p., scopolamine 0.2 mg/kg s.c., p < 0.05) was “significant reversal”.
Turning to `CCOC(=O)N1CCC(NCCNC(=O)c2ccccc2Cl)CC1` [VU0207811], on hM5, the “agonist activity at M5” value is on record as “no alteration was detected in baseline”. The “rM1 Y381A AChmax (maximal efficacy)” value on rM1 Y381A (rM1 Y381A cells) is listed as 45.80 % max. At hM2, the “agonist activity at M2” value is “no alteration was detected in baseline”. Besides, on hM3, the “agonist activity at M3” value was “no alteration was detected in baseline”. For the same compound, the “agonist activity at M4” value at rM4 is recorded as “no alteration was detected in baseline”. Also, on rM1 receptor (setting [3]), the concentration giving a half-maximal response (EC50) came to 804 nM. Besides, at M1, the “sensitivity to block by atropine” value is given as “sensitive to block by atropine” and the EC50 was about 1000 nM.
Consider `Cc1ccccc1CN1CCC(N2CCC(n3c(=O)[nH]c4ccccc43)CC2)CC1` [TBPB], for which the IC50 on M5 turned out to be 10100 nM; on M2, 1100 nM.
Consider `Clc1ccc2c(c1)N=C(N1CCNCC1)c1ccccc1N2` [NDMC, N-desmethylclozapine, reference compound], for which, at rM1 Y381A, the “potency at M1 Y381A compared with WT M1” value is listed as “potency similar to that observed in cells expressing WT M1”.
On to `CCOC(=O)N1CCC(NCCNC(=O)c2cccc(OC)c2)CC1.O=C(O)C(F)(F)F` [VU0360014], for which the “M1 potency and efficacy (SAR statement)” value at rM1 receptor is “retaining substantial potency and efficacy”.
Still for that read-out and setting: the result for `CCOC(=O)N1CCC(NCCNC(=O)c2ccc(F)cc2)CC1.O=C(O)C(F)(F)F` [VU0359993] reads “retaining substantial potency and efficacy”; that for `CCOC(=O)N1CCC(NCCNC(=O)c2cccc(F)c2)CC1.O=C(O)C(F)(F)F` [VU0359995], “retaining substantial potency and efficacy”.
On to `CCOC(=O)N1CCC(NCCNC(=O)c2cccs2)CC1` [VU0177548], for which the “agonist activity at M5” value on hM5 is on record as “no alteration was detected in baseline”. In addition, the “rM1 Y381A AChmax (maximal efficacy)” value at rM1 Y381A (rM1 Y381A cells) amounted to 44.69 % max. The EC50 on rM1 Y381A (read-out: rM1 Y381A EC50, rM1 Y381A cells) was 1230 nM; at rM1 receptor (setting [3]) it was 1740 nM; at M1 it was about 1000 nM. Further, the “agonist activity at M2” value at hM2 was “no alteration was detected in baseline”. Moreover, at hM3, the “agonist activity at M3” value is listed as “no alteration was detected in baseline”. The “agonist activity at M4” value on rM4 is listed as “no alteration was detected in baseline”. For the same compound, the “selectivity for M1 vs. M4” value on M1 (M1-CHO vs M4/Gqi5 CHO cells) is over 50 fold. Moreover, the “sensitivity to block by atropine” value at M1 is reported as “sensitive to block by atropine”.

For the origin of these results see article PMC3180826 (ACS chemical neuroscience, 2010).
